Molecular target: T1, UniProt Q8VEU7
T1 sequence (whole entry): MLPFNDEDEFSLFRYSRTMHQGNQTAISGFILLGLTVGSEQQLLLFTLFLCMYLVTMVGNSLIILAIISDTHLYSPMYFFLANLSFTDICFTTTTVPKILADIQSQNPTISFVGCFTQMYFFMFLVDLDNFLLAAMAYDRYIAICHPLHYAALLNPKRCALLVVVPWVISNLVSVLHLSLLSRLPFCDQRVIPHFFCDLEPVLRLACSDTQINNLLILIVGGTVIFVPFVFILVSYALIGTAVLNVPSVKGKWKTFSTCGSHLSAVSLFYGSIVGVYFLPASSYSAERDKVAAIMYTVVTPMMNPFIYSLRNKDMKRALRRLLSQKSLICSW
Details: stereoisomer not certain
Procedure, shortened: (§1)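 Transient luciferase assays in mammalian cell lines were common, though methods varied by source. The values come from published papers and their supplementary material, with extra details from the original authors when needed. Responsive refers to a measured signal the original authors judged statistically different from baseline, and non-responsive (inactive) to the remainder.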
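Also: active if original authors judged signal statistically different from baseline.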

Compound | odorant receptor agonist call
CCC1CCC(=O)O1 (stereo unspecified) | inactive
C=CCOC(=O)Cc1ccccc1 | inactive
C=CCc1ccccc1 | inactive
O=c1cc(O)c2ccccc2o1 | inactive

Molecular target: T2, UniProt Q8VF05
T2 sequence (whole entry): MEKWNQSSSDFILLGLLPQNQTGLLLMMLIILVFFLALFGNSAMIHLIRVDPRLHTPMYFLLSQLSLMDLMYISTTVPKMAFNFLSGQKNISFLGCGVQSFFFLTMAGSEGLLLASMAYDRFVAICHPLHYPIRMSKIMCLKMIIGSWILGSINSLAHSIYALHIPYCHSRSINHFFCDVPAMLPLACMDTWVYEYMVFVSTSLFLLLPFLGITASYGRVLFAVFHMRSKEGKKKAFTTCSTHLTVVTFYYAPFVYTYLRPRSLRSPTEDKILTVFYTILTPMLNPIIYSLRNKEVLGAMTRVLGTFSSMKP
Details: stereoisomer not certain
Procedure, shortened: as §1

Compound | odorant receptor agonist call
CCC1CCC(=O)O1 (stereo unspecified) | active
C=CCOC(=O)Cc1ccccc1 | active
C=CCc1ccccc1 | inactive
O=c1cc(O)c2ccccc2o1 | inactive

Molecular target: T3, UniProt Q8VF24
T3 sequence (whole entry): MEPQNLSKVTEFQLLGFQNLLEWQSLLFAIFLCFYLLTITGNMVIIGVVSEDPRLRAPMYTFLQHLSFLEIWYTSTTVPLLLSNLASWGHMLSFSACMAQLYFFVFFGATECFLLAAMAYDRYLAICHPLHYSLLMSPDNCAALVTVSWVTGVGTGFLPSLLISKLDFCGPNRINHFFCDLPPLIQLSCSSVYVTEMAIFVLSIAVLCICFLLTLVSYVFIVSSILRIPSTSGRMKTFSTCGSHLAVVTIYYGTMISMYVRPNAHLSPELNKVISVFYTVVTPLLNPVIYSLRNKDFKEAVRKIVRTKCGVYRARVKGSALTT
Details: stereoisomer not certain
Procedure, shortened: as §1

Compound | odorant receptor agonist call
CCC1CCC(=O)O1 (stereo unspecified) | inactive
C=CCOC(=O)Cc1ccccc1 | inactive
C=CCc1ccccc1 | inactive
O=c1cc(O)c2ccccc2o1 | inactive

Molecular target: T4, UniProt Q8VF43
T4 sequence (whole entry): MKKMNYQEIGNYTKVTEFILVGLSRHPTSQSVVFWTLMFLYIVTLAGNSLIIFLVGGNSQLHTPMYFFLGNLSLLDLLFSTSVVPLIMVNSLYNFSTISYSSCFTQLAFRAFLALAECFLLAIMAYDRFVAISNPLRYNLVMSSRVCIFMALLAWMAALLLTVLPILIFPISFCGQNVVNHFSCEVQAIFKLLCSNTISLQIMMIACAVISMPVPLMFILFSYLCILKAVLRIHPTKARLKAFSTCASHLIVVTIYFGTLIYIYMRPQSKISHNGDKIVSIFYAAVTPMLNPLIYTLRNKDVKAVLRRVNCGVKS
Details: stereoisomer not certain
Procedure, shortened: as §1

Compound | odorant receptor agonist call
O=CC=Cc1ccccc1 | inactive
Oc1ccccc1Br | inactive
OCc1ccc2c(c1)OCO2 | inactive
CSSC | inactive
C=CCOC(=O)Cc1ccccc1 | inactive
Cc1ccc(OC(=O)Cc2ccccc2)cc1 | inactive
C=C(C)C1CC=C(C=O)CC1 (stereo unspecified) | inactive
CCCCCCC(Br)C(=O)O (stereo unspecified) | inactive
O=Cc1ccccc1 | inactive
O=Cc1ccc2c(c1)OCO2 | inactive
COc1ccc(C=O)cc1 | inactive
CC(C=O)Cc1ccc2c(c1)OCO2 (stereo unspecified) | inactive
CCCCC(Br)C(=O)O (stereo unspecified) | inactive
O=c1cc(O)c2ccccc2o1 | inactive

— the M2OR odorant receptor database
